Assay results from ChEMBL document CHEMBL5058577, “EUbOPEN Chemogenomics Library 2 (Multiplex)” (2022).

Test system: U2OS
Experiment: Multiplex assay against U2OS
Assay type: toxicity, cell-based
Conditions: human
Method in brief: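 Live cells were stained at seeding with Hoechst33342, BioTracker Green Microtubule Cytoskeleton Dye, MitoTracker Red and Annexin V Alexa Fluor 680, then imaged on a CQ1 microscope at 37°C and 5% CO2 after compound addition. CellPathfinder machine-learning gating split cells into Hoechst high-intensity objects or normal cells. Normal cells were split into healthy, pyknosed or fragmented nuclei, and pyknosed cells into mitotic or apoptotic. Tubulin, mitochondrial-mass and membrane-permeability phenotypes are per cents of healthy-nucleus cells.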

[1] = 12 h, 1 µM, compound concentration 1 uM, replicate 1
[2] = 12 h, 1 µM, compound concentration 1 uM, replicate 2
[3] = 12 h, 10 µM, compound concentration 10 uM, replicate 1
[4] = 12 h, 10 µM, compound concentration 10 uM, replicate 2
[5] = 24 h, 1 µM, compound concentration 1 uM, replicate 1
[6] = 24 h, 1 µM, compound concentration 1 uM, replicate 2
[7] = 24 h, 10 µM, compound concentration 10 uM, replicate 1
[8] = 24 h, 10 µM, compound concentration 10 uM, replicate 2
[9] = 48 h, 1 µM, compound concentration 1 uM, replicate 1
[10] = 48 h, 1 µM, compound concentration 1 uM, replicate 2
[11] = 48 h, 10 µM, compound concentration 10 uM, replicate 1
[12] = 48 h, 10 µM, compound concentration 10 uM, replicate 2

Cc1cc(O)c(-c2ccc([C@@H](C)CN(C)C)cc2)c2c1[nH]c(=O)c1sccc12
Population Apoptotic (%) [1]: 80% | Population Fragmented Nuclei (%) [1]: 38% | Population Healthy Nuclei (%) [1]: 48% | Population Hoechst High Intensity Objects (%) [1]: 4% | Population Membrane Permeable-Phenotype (%) [1]: 21% | Population Mitochondria Different-Phenotype (%) [1]: 17% | Population Mitotic Cells (%) [1]: 19% | Population Normal (%) [1]: 95% | Population Pyknosed Nuclei (%) [1]: 12% | Population Tubulin-Different-Phenotype (%) [1]: 12% | Total Cell Count [1]: 252 | Population Apoptotic (%) [2]: 70% | Population Fragmented Nuclei (%) [2]: 25% | Population Healthy Nuclei (%) [2]: 63% | Population Hoechst High Intensity Objects (%) [2]: 2% | Population Membrane Permeable-Phenotype (%) [2]: 9% | Population Mitochondria Different-Phenotype (%) [2]: 14% | Population Mitotic Cells (%) [2]: 30% | Population Normal (%) [2]: 97% | Population Pyknosed Nuclei (%) [2]: 11% | Population Tubulin-Different-Phenotype (%) [2]: 14% | Total Cell Count [2]: 89 | Population Apoptotic (%) [3]: 64% | Population Fragmented Nuclei (%) [3]: 28% | Population Healthy Nuclei (%) [3]: 50% | Population Hoechst High Intensity Objects (%) [3]: 4% | Population Membrane Permeable-Phenotype (%) [3]: 54% | Population Mitochondria Different-Phenotype (%) [3]: 62% | Population Mitotic Cells (%) [3]: 35% | Population Normal (%) [3]: 95% | Population Pyknosed Nuclei (%) [3]: 21% | Population Tubulin-Different-Phenotype (%) [3]: 72% | Total Cell Count [3]: 222 | Population Apoptotic (%) [4]: 69% | Population Fragmented Nuclei (%) [4]: 20% | Population Healthy Nuclei (%) [4]: 56% | Population Hoechst High Intensity Objects (%) [4]: 8% | Population Membrane Permeable-Phenotype (%) [4]: 22% | Population Mitochondria Different-Phenotype (%) [4]: 61% | Population Mitotic Cells (%) [4]: 30% | Population Normal (%) [4]: 91% | Population Pyknosed Nuclei (%) [4]: 22% | Population Tubulin-Different-Phenotype (%) [4]: 45% | Total Cell Count [4]: 110 | Population Apoptotic (%) [5]: 92% | Population Fragmented Nuclei (%) [5]: 43% | Population Healthy Nuclei (%) [5]: 34% | Population Hoechst High Intensity Objects (%) [5]: 8% | Population Membrane Permeable-Phenotype (%) [5]: 20% | Population Mitochondria Different-Phenotype (%) [5]: 25% | Population Mitotic Cells (%) [5]: 7% | Population Normal (%) [5]: 91% | Population Pyknosed Nuclei (%) [5]: 21% | Population Tubulin-Different-Phenotype (%) [5]: 19% | Total Cell Count [5]: 256 | Population Apoptotic (%) [6]: 100% | Population Fragmented Nuclei (%) [6]: 41% | Population Healthy Nuclei (%) [6]: 41% | Population Hoechst High Intensity Objects (%) [6]: 6% | Population Membrane Permeable-Phenotype (%) [6]: 15% | Population Mitochondria Different-Phenotype (%) [6]: 21% | Population Mitotic Cells (%) [6]: 0% | Population Normal (%) [6]: 93% | Population Pyknosed Nuclei (%) [6]: 17% | Population Tubulin-Different-Phenotype (%) [6]: 12% | Total Cell Count [6]: 83 | Population Apoptotic (%) [7]: 81% | Population Fragmented Nuclei (%) [7]: 36% | Population Healthy Nuclei (%) [7]: 35% | Population Hoechst High Intensity Objects (%) [7]: 9% | Population Membrane Permeable-Phenotype (%) [7]: 16% | Population Mitochondria Different-Phenotype (%) [7]: 70% | Population Mitotic Cells (%) [7]: 18% | Population Normal (%) [7]: 90% | Population Pyknosed Nuclei (%) [7]: 27% | Population Tubulin-Different-Phenotype (%) [7]: 47% | Total Cell Count [7]: 210 | Population Apoptotic (%) [8]: 82% | Population Fragmented Nuclei (%) [8]: 40% | Population Healthy Nuclei (%) [8]: 31% | Population Hoechst High Intensity Objects (%) [8]: 12% | Population Membrane Permeable-Phenotype (%) [8]: 25% | Population Mitochondria Different-Phenotype (%) [8]: 62% | Population Mitotic Cells (%) [8]: 17% | Population Normal (%) [8]: 87% | Population Pyknosed Nuclei (%) [8]: 28% | Population Tubulin-Different-Phenotype (%) [8]: 34% | Total Cell Count [8]: 118 | Population Apoptotic (%) [9]: 96% | Population Fragmented Nuclei (%) [9]: 53% | Population Healthy Nuclei (%) [9]: 18% | Population Hoechst High Intensity Objects (%) [9]: 17% | Population Membrane Permeable-Phenotype (%) [9]: 23% | Population Mitochondria Different-Phenotype (%) [9]: 25% | Population Mitotic Cells (%) [9]: 3% | Population Normal (%) [9]: 82% | Population Pyknosed Nuclei (%) [9]: 27% | Population Tubulin-Different-Phenotype (%) [9]: 25% | Total Cell Count [9]: 250 | Population Apoptotic (%) [10]: 100% | Population Fragmented Nuclei (%) [10]: 64% | Population Healthy Nuclei (%) [10]: 19% | Population Hoechst High Intensity Objects (%) [10]: 15% | Population Membrane Permeable-Phenotype (%) [10]: 35% | Population Mitochondria Different-Phenotype (%) [10]: 35% | Population Mitotic Cells (%) [10]: 0% | Population Normal (%) [10]: 84% | Population Pyknosed Nuclei (%) [10]: 15% | Total Cell Count [10]: 120 | Population Apoptotic (%) [11]: 96% | Population Fragmented Nuclei (%) [11]: 50% | Population Healthy Nuclei (%) [11]: 17% | Population Hoechst High Intensity Objects (%) [11]: 20% | Population Membrane Permeable-Phenotype (%) [11]: 25% | Population Mitochondria Different-Phenotype (%) [11]: 45% | Population Mitotic Cells (%) [11]: 3% | Population Normal (%) [11]: 79% | Population Pyknosed Nuclei (%) [11]: 31% | Population Tubulin-Different-Phenotype (%) [11]: 32% | Total Cell Count [11]: 220 | Population Apoptotic (%) [12]: 100% | Population Fragmented Nuclei (%) [12]: 54% | Population Healthy Nuclei (%) [12]: 13% | Population Hoechst High Intensity Objects (%) [12]: 15% | Population Membrane Permeable-Phenotype (%) [12]: 64% | Population Mitochondria Different-Phenotype (%) [12]: 50% | Population Mitotic Cells (%) [12]: 0% | Population Normal (%) [12]: 84% | Population Tubulin-Different-Phenotype (%) [12]: 64% | Total Cell Count [12]: 120
